Experimental data from ChEMBL document CHEMBL1275449, “Potent in vitro antifungal activities of naturally occurring acetylenic acids” (Antimicrob Agents Chemother, 2008).
In brackets after ≈: the same amount, converted by molar mass. Activity calls are given as the source filed them. No cut-off for these calls is given here.

Experiments:
[1] = tested on: Candida albicans; experiment: Antifungal activity against Candida albicans ATCC 200955 at 542.7 uM after 48 hrs by CLSI method; format: functional, organism-based
In short: (§1)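 Candida inocula came from 24–72-h SD agar colonies suspended in saline. They were diluted by OD630 standard curve into RPMI 1640 (0.2% dextrose, 0.03% glutamine, 0.165 M MOPS, pH 7.0) to 1.5 × 10³ CFU/ml. Compounds were run as 11 twofold dilutions in 20% DMSO-saline, in duplicate, at 35°C for 48 h, with OD530 read before and after. Percent growth at the top concentration, IC50, MIC, and MFC (SD agar plating) were derived.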

[2] = tested on: Candida tropicalis; experiment: Antifungal activity against Candida tropicalis ATCC 750 after 48 hrs by CLSI method; format: functional, organism-based; conditions: ATCC 750, 48 h
In short: (§2)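 Yeast suspensions made from 3-5 colonies off 24-72 h SD agar plates in saline. They were diluted by OD630 standard curve in RPMI 1640 (0.2% dextrose, 0.03% glutamine, 0.165 M MOPS, pH 7.0) to 1.5 × 10³ CFU/ml. Twofold dilutions (11 concentrations, 20% DMSO-saline) run in duplicate. OD530 read before and after 35°C, 48 h. Line values are top test concentrations; no-growth endpoints give MIC/MFC.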

[3] = tested on: Trichophyton rubrum; experiment: Antifungal activity against Trichophyton rubrum ATCC MYA-4438 at 542.7 uM after 5 days by CLSI method; format: functional, organism-based
[4] = tested on: Aspergillus fumigatus; experiment: Antifungal activity against Aspergillus fumigatus ATCC 90906 at 542.7 uM after 48 hrs by CLSI method; format: functional, organism-based
[5] = tested on: Aspergillus fumigatus; experiment: Antifungal activity against Aspergillus fumigatus ATCC 204305 at 542.7 uM after 48 hrs by CLSI method; format: functional, organism-based
[6] = tested on: Trichophyton mentagrophytes; experiment: Antifungal activity against Trichophyton mentagrophytes ATCC 9533 at 542.7 uM after 5 days by CLSI method; format: functional, organism-based
[7] = tested on: Pichia kudriavzevii; experiment: Antifungal activity against Candida krusei ATCC 6258 at 542.7 uM after 48 hrs by CLSI method; format: functional, organism-based; in short: as §2
[8] = tested on: Trichophyton mentagrophytes; experiment: Antifungal activity against Trichophyton mentagrophytes ATCC 9533 by CLSI method; format: functional, organism-based
In short: (§3)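 Growth scraped from 1- to 6-week-old potato dextrose slants and filtered through Miracloth. Diluted in 5% Alamar blue-RPMI 1640 (MOPS pH 7.0) to 2.7 × 10⁴ CFU/ml. Eleven twofold dilutions in duplicate. Fluorescence at 544 nm excitation/590 nm emission read before and after 35°C, 5 days. IC50 fitted from percent growth. MIC taken as no detectable growth; MFC from clear or blue wells plated on PD agar.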

[9] = tested on: Candida albicans; experiment: Antifungal activity against Candida albicans ATCC 32354 at 542.7 uM after 48 hrs by CLSI method; format: functional, organism-based; in short: as §1
[10] = tested on: Aspergillus niger; experiment: Antifungal activity against Aspergillus niger ATCC 16404 at 542.7 uM after 48 hrs by CLSI method; format: functional, organism-based
[11] = tested on: Candida albicans; experiment: Antifungal activity against Candida albicans ATCC 14053 at 542.7 uM after 48 hrs by CLSI method; format: functional, organism-based
[12] = tested on: Candida albicans; experiment: Antifungal activity against Candida albicans ATCC 90028 at 542.7 uM after 48 hrs by CLSI method; format: functional, organism-based; in short: as §1
[13] = tested on: Candida albicans; experiment: Antifungal activity against Candida albicans ATCC 32354 after 48 hrs by CLSI method; format: functional, organism-based; conditions: ATCC 32354, 48 h
In short: (§4)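 CLSI broth microdilution. Colonies from 24–72 h SD agar suspended in saline and sized by OD630 standard curve. Inoculum 1.5 × 10³ CFU/ml (final) in RPMI 1640 (0.2% dextrose, 0.03% glutamine, 0.165 M MOPS, pH 7.0). Twofold dilutions (11 levels) from 20% DMSO-saline, in duplicate. 35°C for 48 h, OD530 read before and after. IC50 fitted from % growth. MIC: no detectable growth. MFC: subculture onto SD agar.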

[14] = tested on: Trichophyton rubrum; experiment: Antifungal activity against Trichophyton rubrum ATCC 10218 at 542.7 uM after 5 days by CLSI method; format: functional, organism-based
[15] = tested on: Candida albicans; experiment: Antifungal activity against Fluconazole resistant Candida albicans isolate 17 at 542.7 uM after 48 hrs by CLSI method; format: functional, organism-based
In short: (§5)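 Candida in CLSI broth microdilution. Saline colony suspension set to 1.5 × 10³ CFU/ml (final) in MOPS-buffered RPMI 1640, pH 7.0. Test agent given as twofold serial dilutions in 20% DMSO-saline, duplicate wells. 35°C for 48 h. Growth read as OD530 before and after incubation. Percent inhibition scored at the highest test concentration.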

[16] = tested on: Trichophyton mentagrophytes; experiment: Antifungal activity against Trichophyton mentagrophytes ATCC MYA-4439 by CLSI method; format: functional, organism-based; in short: as §3
[17] = tested on: Aspergillus niger; experiment: Antifungal activity against Aspergillus niger ATCC 16404 after 48 h by CLSI method; conditions: ATCC 16404, 48 h
[18] = tested on: Candida albicans; experiment: Antifungal activity against Candida albicans ATCC 60193 at 542.7 uM after 48 hrs by CLSI method; format: functional, organism-based; in short: as §1
[19] = tested on: Candida albicans; experiment: Antifungal activity against Candida albicans assessed as inhibition of growth at 100 uM; format: functional, organism-based
[20] = tested on: Candida albicans; experiment: Antifungal activity against Candida albicans ATCC 60193 after 48 hrs by CLSI method; format: functional, organism-based; conditions: ATCC 60193, 48 h; in short: as §4
[21] = tested on: Candida albicans; experiment: Antifungal activity against Fluconazole resistant Candida albicans clinical isolate 1 after 48 hrs by CLSI method; format: functional, organism-based; in short: as §4
[22] = tested on: Candida parapsilosis; experiment: Antifungal activity against Candida parapsilosis ATCC 22019 at 542.7 uM after 48 hrs by CLSI method; format: functional, organism-based; in short: as §2
[23] = tested on: Aspergillus flavus; experiment: Antifungal activity against Aspergillus flavus ATCC 204304 at 542.7 uM after 48 hrs by CLSI method; format: functional, organism-based
[24] = tested on: Cryptococcus neoformans; experiment: Antifungal activity against Cryptococcus neoformans ATCC 90113 after 72 hrs by CLSI method; format: functional, organism-based; conditions: ATCC 90113, 72 h
In short: (§6)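 SD broth replaced RPMI because growth in RPMI was poor; other CLSI conditions were kept. Inoculum was 1.5 × 10³ CFU/ml from colonies on SD agar, checked by plating. Twofold serial dilutions (11 concentrations) in 20% DMSO-saline were tested in duplicate. OD530 was read before and after incubation at 35°C for 72 h. Percent growth gave IC50; the MIC is the lowest concentration with no detectable growth.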

[25] = tested on: Pichia kudriavzevii; experiment: Antifungal activity against Candida krusei ATCC 6258 after 48 hrs by CLSI method; format: functional, organism-based; conditions: ATCC 6258, 48 h; in short: as §1
[26] = tested on: Trichophyton rubrum; experiment: Antifungal activity against Trichophyton rubrum ATCC MYA-4438 by CLSI method; format: functional, organism-based; in short: as §3
[27] = tested on: Candida albicans; experiment: Antifungal activity against Fluconazole resistant Candida albicans clinical isolate 17 after 48 hrs by CLSI method; format: functional, organism-based; in short: as §4
[28] = tested on: Candida tropicalis; experiment: Antifungal activity against Candida tropicalis ATCC 750 at 542.7 uM after 48 hrs by CLSI method; format: functional, organism-based; in short: as §2
[29] = tested on: Nakaseomyces glabratus; experiment: Antifungal activity against Candida glabrata ATCC 90030 at 542.7 uM after 48 hrs by CLSI method; format: functional, organism-based; in short: as §1
[30] = tested on: Trichophyton mentagrophytes; experiment: Antifungal activity against Trichophyton mentagrophytes ATCC MYA-4439 at 542.7 uM after 5 days by CLSI method; format: functional, organism-based
[31] = tested on: Candida albicans; experiment: Antifungal activity against Candida albicans ATCC 14053 after 48 hrs by CLSI method; format: functional, organism-based; conditions: ATCC 14053, 48 h; in short: as §4
[32] = tested on: Candida albicans; experiment: Antifungal activity against Candida albicans assessed as inhibition of morphogenesis at 10 uM; format: functional, organism-based
[33] = tested on: Cryptococcus neoformans; experiment: Antifungal activity against Cryptococcus neoformans ATCC 66031 after 72 hrs by CLSI method; format: functional, organism-based; conditions: ATCC 66031, 72 h; in short: as §6
[34] = tested on: Candida albicans; experiment: Antifungal activity against Fluconazole resistant Candida albicans isolate 1 at 542.7 uM after 48 hrs by CLSI method; format: functional, organism-based; in short: as §5
[35] = tested on: Trichophyton rubrum; experiment: Antifungal activity against Trichophyton rubrum ATCC 10218 by CLSI method; format: functional, organism-based; in short: as §3
[36] = tested on: Candida albicans; experiment: Antifungal activity against Candida albicans ATCC 200955 after 48 hrs by CLSI method; format: functional, organism-based; conditions: ATCC 200955, 48 h; in short: as §4
[37] = tested on: Candida parapsilosis; experiment: Antifungal activity against Candida parapsilosis ATCC 22019 after 48 hrs by CLSI method; format: functional, organism-based; conditions: Lodderomyces parapsilosis, ATCC 22019, 48 h; in short: as §2

Q: How did the Activity [1] turn out when `C=CCCCCCCCCC(=O)O` [UNDECYLENIC ACID] was run?
A: inactive

Q: What about the IC50 [2] of the same compound?
A: > 543 µM

Q: And the Activity [3]?
A: inactive

Q: What about the Activity [4] of the same compound?
A: inactive

Q: And the Activity [5]?
A: inactive

Q: And the Activity [6]?
A: inactive

Q: And the Activity [7]?
A: inactive

Q: What about the IC50 [8] of the same compound?
A: 279 µM

Q: And the MIC [8]?
A: 543 µM (≈ 100 µg/mL)

Q: And the Activity [9]?
A: inactive

Q: What about the Activity [10] of the same compound?
A: inactive

Q: What about the Activity [11] of the same compound?
A: inactive

Q: And the Activity [12]?
A: inactive

Q: And the IC50 [13]?
A: > 543 µM

Q: What about the Activity [14] of the same compound?
A: inactive

Q: And the Activity [15]?
A: inactive

Q: What about the IC50 [16] of the same compound?
A: 379 µM

Q: What about the MIC [16] of the same compound?
A: 543 µM (≈ 100 µg/mL)

Q: What about the IC50 [17] of the same compound?
A: 415 µM

Q: What about the Activity [18] of the same compound?
A: inactive

Q: What about the inhibition [19] of the same compound?
A: inactive

Q: And the IC50 [20]?
A: > 543 µM

Q: And the IC50 [21]?
A: > 543 µM

Q: What about the Activity [22] of the same compound?
A: inactive

Q: And the Activity [23]?
A: inactive

Q: And the IC50 [24]?
A: 25.3 µM

Q: What about the MFC [24] of the same compound?
A: 543 µM (≈ 100 µg/mL)

Q: And the MIC [24]?
A: 271 µM (≈ 50 µg/mL)

Q: What about the IC50 [25] of the same compound?
A: > 543 µM

Q: And the IC50 [26]?
A: 111 µM

Q: What about the MIC [26] of the same compound?
A: 543 µM (≈ 100 µg/mL)

Q: What about the IC50 [27] of the same compound?
A: > 543 µM

Q: And the Activity [28]?
A: inactive

Q: What about the Activity [29] of the same compound?
A: inactive

Q: What about the Activity [30] of the same compound?
A: inactive

Q: And the IC50 [31]?
A: > 543 µM

Q: And the inhibition [32]?
A: Active

Q: And the IC50 [33]?
A: 2.7 µM

Q: What about the MFC [33] of the same compound?
A: 271 µM (≈ 50 µg/mL)

Q: And the MIC [33]?
A: 136 µM (≈ 25 µg/mL)

Q: And the Activity [34]?
A: inactive

Q: What about the IC50 [35] of the same compound?
A: 270 µM

Q: What about the MIC [35] of the same compound?
A: 543 µM (≈ 100 µg/mL)

Q: What about the IC50 [36] of the same compound?
A: > 543 µM

Q: What about the IC50 [37] of the same compound?
A: > 543 µM
